Assay results reported in ChEMBL document CHEMBL5653623 (J Pharmacol Exp Ther, 2015).
Calls of active or inactive are those of the source. The rule behind the calls is not given here.

How the values were obtained:
[1] = Unbound fraction in C57Bl/6 mouse brain; type: ADME, tissue-based
Procedure, shortened: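 Plasma and brain binding were determined by equilibrium dialysis at 1 μM.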

Mus musculus [2] = assay: Effect on behavioral phenotype in 11 weeks old MitoPark mouse assessed as decreased rearing behavior at 30 mg/kg/day administered for 6 weeks and measured after 60 mins; type: functional, organism-based
Procedure, shortened: (§1)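 MitoPark mice, 5 weeks old, were allocated by baseline 60-min LMA to untreated diet or diet targeting 30 mg/kg/day (reformulated every 3 weeks). Wild-type littermates received vehicle diet. Body weight and food intake were recorded weekly. 60-min LMA (distance, rearing) was run at 8, 11, 14 and 17 weeks of age.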

[3] = Unbound brain concentration in C57Bl/6 mouse at 1 mg/kg, po administered for 1 hr; type: ADME, organism-based; conditions: in vivo
[4] = molecular target: Leucine-rich repeat serine/threonine-protein kinase 2 (Mus musculus) (UniProt Q5S006); assay: In vivo inhibition of LRRK2 in 20 weeks old MitoPark mouse lung assessed as reduction in total LRRK2 protein level at 30 mg/kg/day administered for 15 weeks by Western blotting analysis; type: functional, organism-based
Leucine-rich repeat serine/threonine-protein kinase 2 (Mus musculus), sequence (Q5S006 whole entry): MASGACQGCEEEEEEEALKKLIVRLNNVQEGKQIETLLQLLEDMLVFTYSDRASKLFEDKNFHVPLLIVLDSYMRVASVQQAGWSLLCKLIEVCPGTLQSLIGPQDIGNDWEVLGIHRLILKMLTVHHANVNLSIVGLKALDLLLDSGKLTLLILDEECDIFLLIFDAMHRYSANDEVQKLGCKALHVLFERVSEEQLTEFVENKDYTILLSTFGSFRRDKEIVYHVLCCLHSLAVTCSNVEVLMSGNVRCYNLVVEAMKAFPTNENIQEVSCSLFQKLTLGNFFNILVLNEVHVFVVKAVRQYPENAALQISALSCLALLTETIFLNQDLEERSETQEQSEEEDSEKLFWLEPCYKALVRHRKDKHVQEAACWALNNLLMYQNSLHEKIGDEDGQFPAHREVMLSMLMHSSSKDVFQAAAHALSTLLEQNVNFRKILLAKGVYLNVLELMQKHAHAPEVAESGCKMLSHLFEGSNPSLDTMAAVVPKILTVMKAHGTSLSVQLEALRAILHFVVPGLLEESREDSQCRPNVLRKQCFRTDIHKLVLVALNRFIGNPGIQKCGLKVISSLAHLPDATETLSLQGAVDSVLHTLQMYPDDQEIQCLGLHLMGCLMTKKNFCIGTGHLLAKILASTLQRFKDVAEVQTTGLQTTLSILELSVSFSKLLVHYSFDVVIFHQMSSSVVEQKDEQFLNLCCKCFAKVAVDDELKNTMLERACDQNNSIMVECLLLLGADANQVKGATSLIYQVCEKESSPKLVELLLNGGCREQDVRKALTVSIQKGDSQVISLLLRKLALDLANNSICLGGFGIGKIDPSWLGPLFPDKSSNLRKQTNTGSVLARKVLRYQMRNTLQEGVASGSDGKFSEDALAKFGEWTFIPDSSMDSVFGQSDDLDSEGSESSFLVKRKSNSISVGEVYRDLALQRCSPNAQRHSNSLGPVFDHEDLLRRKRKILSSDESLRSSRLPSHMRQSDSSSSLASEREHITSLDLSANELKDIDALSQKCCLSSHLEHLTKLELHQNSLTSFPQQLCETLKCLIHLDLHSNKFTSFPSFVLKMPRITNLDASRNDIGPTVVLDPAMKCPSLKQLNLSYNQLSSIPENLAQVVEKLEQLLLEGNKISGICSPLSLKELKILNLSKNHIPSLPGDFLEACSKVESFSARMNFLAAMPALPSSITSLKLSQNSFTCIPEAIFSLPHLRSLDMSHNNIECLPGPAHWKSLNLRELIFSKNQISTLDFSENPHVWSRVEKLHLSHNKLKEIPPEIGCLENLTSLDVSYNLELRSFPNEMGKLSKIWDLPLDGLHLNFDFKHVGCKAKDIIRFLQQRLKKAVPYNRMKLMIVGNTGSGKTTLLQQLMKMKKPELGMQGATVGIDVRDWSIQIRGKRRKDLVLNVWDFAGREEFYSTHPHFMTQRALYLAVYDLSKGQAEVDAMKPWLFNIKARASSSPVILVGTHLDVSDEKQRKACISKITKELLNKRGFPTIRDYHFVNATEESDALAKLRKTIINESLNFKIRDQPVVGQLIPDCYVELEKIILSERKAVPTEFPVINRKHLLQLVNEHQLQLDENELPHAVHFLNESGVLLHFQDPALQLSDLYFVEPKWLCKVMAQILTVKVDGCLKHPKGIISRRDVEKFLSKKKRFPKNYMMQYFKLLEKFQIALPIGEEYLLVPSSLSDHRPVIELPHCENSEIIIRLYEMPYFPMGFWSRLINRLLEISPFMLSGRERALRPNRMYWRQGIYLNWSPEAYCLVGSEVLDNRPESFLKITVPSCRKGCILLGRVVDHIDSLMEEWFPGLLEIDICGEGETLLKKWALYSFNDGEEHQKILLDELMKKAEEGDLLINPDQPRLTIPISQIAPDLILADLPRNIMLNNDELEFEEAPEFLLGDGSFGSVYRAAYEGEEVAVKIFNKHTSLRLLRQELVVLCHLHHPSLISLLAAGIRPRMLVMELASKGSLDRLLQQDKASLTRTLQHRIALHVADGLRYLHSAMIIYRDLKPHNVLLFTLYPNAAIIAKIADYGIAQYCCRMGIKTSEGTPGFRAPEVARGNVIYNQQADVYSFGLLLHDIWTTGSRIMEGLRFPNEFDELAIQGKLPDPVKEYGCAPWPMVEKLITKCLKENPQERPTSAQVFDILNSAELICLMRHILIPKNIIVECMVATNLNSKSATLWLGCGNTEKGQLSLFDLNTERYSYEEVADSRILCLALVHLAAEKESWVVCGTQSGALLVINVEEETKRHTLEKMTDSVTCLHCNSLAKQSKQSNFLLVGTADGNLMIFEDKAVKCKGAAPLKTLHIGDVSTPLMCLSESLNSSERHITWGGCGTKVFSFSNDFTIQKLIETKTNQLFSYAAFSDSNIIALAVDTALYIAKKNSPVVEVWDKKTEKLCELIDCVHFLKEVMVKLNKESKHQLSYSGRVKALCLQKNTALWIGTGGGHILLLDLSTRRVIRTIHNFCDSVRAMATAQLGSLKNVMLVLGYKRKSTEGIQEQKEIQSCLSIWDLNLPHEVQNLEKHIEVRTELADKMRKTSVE
Procedure, shortened: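 MitoPark mice on drug-containing diet targeted to 30 mg/kg/day from 5 weeks of age, with the diet reformulated every 3 weeks to hold the target. Untreated-diet MitoPark and wild-type littermate controls. Killed by CO2 at 20 weeks of age. Lung and kidney taken from 5 mice per group for pSer935 and total LRRK2 immunoblots.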

Mus musculus [5] = assay: Effect on behavioral changes in 14 weeks old MitoPark mouse striatum assessed as DOPAC level at 30 mg/kg/day by HPLC analysis; type: functional
Procedure, shortened: (§2)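 Striatum from MitoPark mice on diet targeting 30 mg/kg/day or vehicle diet (wild-type littermate controls) was homogenized by sonication in 0.1 M acid at 0.1 g/mL. Samples were held 60 min at 4 °C and centrifuged. Dopamine, DOPAC and HVA were measured by HPLC with electrochemical detection against a 3,4-DHBA internal standard and standard curves. Mean ± SEM.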

[6] = molecular target: Mitogen-activated protein kinase kinase kinase 14 (Homo sapiens, UniProt Q99558); assay: Inhibition of MAP3K14 (unknown origin)
Mitogen-activated protein kinase kinase kinase 14, sequence (Q99558 whole entry): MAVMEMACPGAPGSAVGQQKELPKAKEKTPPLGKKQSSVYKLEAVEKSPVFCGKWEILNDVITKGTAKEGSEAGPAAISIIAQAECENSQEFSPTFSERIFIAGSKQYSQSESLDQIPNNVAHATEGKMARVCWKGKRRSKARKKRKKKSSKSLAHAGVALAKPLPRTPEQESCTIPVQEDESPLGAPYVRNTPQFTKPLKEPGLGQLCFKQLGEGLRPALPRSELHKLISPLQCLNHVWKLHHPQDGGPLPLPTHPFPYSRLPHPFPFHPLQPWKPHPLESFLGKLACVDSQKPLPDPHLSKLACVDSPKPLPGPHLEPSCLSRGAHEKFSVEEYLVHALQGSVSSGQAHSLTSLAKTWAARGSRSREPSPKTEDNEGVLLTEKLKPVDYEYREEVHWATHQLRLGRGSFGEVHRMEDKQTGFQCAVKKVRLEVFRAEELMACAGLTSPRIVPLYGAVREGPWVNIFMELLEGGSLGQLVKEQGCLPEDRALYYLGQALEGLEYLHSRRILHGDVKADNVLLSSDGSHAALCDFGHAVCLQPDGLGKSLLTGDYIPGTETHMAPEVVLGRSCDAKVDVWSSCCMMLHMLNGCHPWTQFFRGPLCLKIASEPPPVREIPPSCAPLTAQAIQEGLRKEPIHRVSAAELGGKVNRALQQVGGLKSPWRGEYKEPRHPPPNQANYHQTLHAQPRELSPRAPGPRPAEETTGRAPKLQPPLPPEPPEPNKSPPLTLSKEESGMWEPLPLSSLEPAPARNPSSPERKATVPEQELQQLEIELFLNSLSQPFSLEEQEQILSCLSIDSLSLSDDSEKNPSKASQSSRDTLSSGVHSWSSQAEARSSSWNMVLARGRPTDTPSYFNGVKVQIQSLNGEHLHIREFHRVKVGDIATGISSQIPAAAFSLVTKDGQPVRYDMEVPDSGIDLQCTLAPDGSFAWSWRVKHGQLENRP

[7] = molecular target: Leucine-rich repeat serine/threonine-protein kinase 2 (Mus musculus) (UniProt Q5S006); assay: In vivo inhibition of LRRK2 in C57Bl/6 mouse kidney assessed as total LRRK2 protein level at 30 to 120 mg/kg administered for 11 days and measured after 24 hrs by Western blotting analysis; type: functional, organism-based; conditions: dose 30-120 mg/kg, time 11.0 day
Procedure, shortened: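 Same 11-day in-diet design in male C57Bl/6 mice: 3-120 mg/kg/day or untreated diet, killed 4, 8 or 24 h after dark-cycle onset, n = 5 per group. Kidneys dissected for Western blot of pSer935 and total LRRK2, with total LRRK2 detected by MJFF-2 antibody.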

Mus musculus [8] = assay: Effect on behavioral phenotype in 11 weeks old MitoPark mouse assessed as decreased locomotor activity at 30 mg/kg/day administered for 6 weeks and measured after 60 mins truScan photo beam activity system analysis; type: functional, organism-based; procedure, shortened: as §1
[9] = Tmax in C57Bl/6 mouse at 10 mg/kg, po measured after 480 mins by LC-MS/MS analysis; type: ADME, organism-based; conditions: in vivo
Procedure, shortened: (§3)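 Male C57Bl/6 mice (20-25 g) given a single IV dose (2 mg/kg) or oral dose (10 mg/kg). Blood was sampled at 5, 15, 30, 60, 120, 240, 360 and 480 min and plasma prepared by centrifugation. Plasma drug levels were measured by LC/MS/MS. Values are mean (CV%), N=3.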

[10] = molecular target: Leucine-rich repeat serine/threonine-protein kinase 2 (Mus musculus) (UniProt Q5S006); assay: In vivo inhibition of LRRK2 in C57Bl/6 mouse brain assessed as inhibition of pSer935 LRRK2 administered for 11 days and measured after 24 hrs by Western blotting analysis; type: functional, organism-based; conditions: dose 3-120 mg/kg, time 11.0 day
Procedure, shortened: (§4)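 Male C57Bl/6 mice, singly housed on a reversed light cycle. Fed drug diet targeted to 3, 10, 30, 60 or 120 mg/kg/day (assuming 3 g/day intake), or untreated diet, for 11 days. Killed 4, 8 or 24 h after dark-cycle onset, n = 5 per group. Cortex immunoblotted for pSer935/total LRRK2 and total LRRK2/GAPDH. Total LRRK2 detected with MJFF2 antibody.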

Mus musculus [11] = assay: Effect on behavioral changes in 8 weeks old MitoPark mouse striatum assessed as DOPAC level at 30 mg/kg/day administered for 3 weeks by HPLC analysis; type: functional; procedure, shortened: as §2
Mus musculus [12] = assay: Effect on behavioral phenotype in 8 weeks old MitoPark mouse assessed as locomotor activity at 30 mg/kg/day administered for 3 weeks and measured after 60 mins by truScan photo beam activity system analysis; type: functional, organism-based; procedure, shortened: as §1
[13] = Unbound brain concentration in C57Bl/6 mouse at 100 mg/kg, po administered for 1 hr; type: ADME, organism-based; conditions: in vivo
[14] = molecular target: 5-hydroxytryptamine receptor 2B (Homo sapiens, UniProt P41595); assay: Inhibition of serotonin 5-HT2B (unknown origin)
5-hydroxytryptamine receptor 2B, sequence (P41595 whole entry): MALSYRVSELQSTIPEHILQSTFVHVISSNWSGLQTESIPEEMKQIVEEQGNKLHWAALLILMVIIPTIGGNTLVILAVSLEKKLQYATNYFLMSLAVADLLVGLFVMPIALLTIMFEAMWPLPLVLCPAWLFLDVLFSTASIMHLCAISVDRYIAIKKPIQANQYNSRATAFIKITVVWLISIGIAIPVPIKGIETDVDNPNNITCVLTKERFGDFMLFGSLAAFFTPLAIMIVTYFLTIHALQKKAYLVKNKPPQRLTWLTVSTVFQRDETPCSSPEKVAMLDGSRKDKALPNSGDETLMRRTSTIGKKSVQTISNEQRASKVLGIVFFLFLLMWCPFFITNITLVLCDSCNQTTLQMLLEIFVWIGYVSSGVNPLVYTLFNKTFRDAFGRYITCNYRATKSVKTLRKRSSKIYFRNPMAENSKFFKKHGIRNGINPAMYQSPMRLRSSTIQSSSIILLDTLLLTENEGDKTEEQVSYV
Procedure, shortened: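 Radioligand binding selectivity screen was run at 10 μM, mean of three determinations. Where inhibition exceeded 50%, full concentration-displacement curves were run in triplicate and IC50 was obtained by nonlinear least-squares regression.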

[15] = Effect on spontaneous locomotor activity in C57Bl/6 mouse assessed as distance traveled administered for 11 days by truScan photo beam activity system analysis; type: toxicity; conditions: in vivo, 264 h, time 11 day
Procedure, shortened: (§5)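 Male C57Bl/6 mice, singly housed on a reversed 12 h light cycle, were fed diet formulated to give 3, 10, 30, 60 or 120 mg/kg/day (assumes 3 g/day intake) or untreated diet for 11 days. Body weight and food intake were monitored. Spontaneous locomotion and rearing were recorded over 60 min. On day 11, mice were euthanized 4, 8 or 24 h after dark onset and plasma and brain drug levels measured; n = 5 per group.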

Mus musculus [16] = assay: Effect on body weight in MitoPark mouse at 30 mg/kg administered for 15 weeks; type: functional, organism-based; procedure, shortened: as §1
[17] = Unbound brain concentration in C57Bl/6 mouse at 3 mg/kg, po administered for 1 hr; type: ADME, organism-based; conditions: in vivo
Mus musculus [18] = assay: Effect on histological changes in 20 weeks old MitoPark mouse kidney assessed as accumulation of pigment in renal cortical tubules at 30 mg/kg/day administered for 15 weeks by hematoxylin and eosin staining based microscopic analysis; type: functional, organism-based
Procedure, shortened: (§6)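 MitoPark mice were fed diet targeting 30 mg/kg/day or vehicle for 15 weeks and euthanized at 20 weeks of age (n=5/group). Kidney and lung were fixed in 10% neutral buffered formalin, paraffin-embedded, sectioned at 5 µm, H&E-stained and examined microscopically.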

[19] = Unbound brain concentration in C57Bl/6 mouse administered for 11 days; type: ADME, tissue-based; conditions: in vivo, 264 h, dose 3-100 mg/kg, time 11 day; procedure, shortened: as §5
[20] = Cmax in C57Bl/6 mouse at 2 mg/kg, iv measured after 480 mins by LC-MS/MS analysis; type: ADME, organism-based; conditions: in vivo; procedure, shortened: as §3
[21] = molecular target: Leucine-rich repeat serine/threonine-protein kinase 2 (Mus musculus) (UniProt Q5S006); assay: In vivo inhibition of LRRK2 in C57Bl/6 mouse brain assessed as reduction in pSer935 LRRK2 at 30 mg/kg administered for 11 days and measured for 4 to 24 hrs by Western blotting analysis; type: functional, organism-based; conditions: time 11.0 day; procedure, shortened: as §4
[22] = Effect on spontaneous locomotor activity in C57Bl/6 mouse assessed as rearing behaviour administered for 11 days by truScan photo beam activity system analysis; type: toxicity; conditions: in vivo, 264 h, time 11 day; procedure, shortened: as §5
Mus musculus [23] = assay: Effect on histological changes in 20 weeks old MitoPark mouse kidney assessed as kidney darkening at 30 mg/kg/day administered for 15 weeks by hematoxylin and eosin staining based microscopic analysis; type: functional, organism-based; procedure, shortened: as §6
Mus musculus [24] = assay: Effect on behavioral changes in 8 weeks old MitoPark mouse striatum assessed as HVA level at 30 mg/kg/day administered for 3 weeks by HPLC analysis; type: functional; procedure, shortened: as §2

fraction unbound [1]: 0.009
Drug uptake(free) [3]: 0.6 nM
inhibition [4]: Active
IC50 [6]: 244 nM
inhibition [7]: Active
Tmax [9]: 45 min
inhibition [10]: Dose-Dependent Effect
Drug uptake(free) [13]: 272.9 nM
IC50 [14]: 1200 nM
Drug uptake(free) [17]: 2.4 nM
Drug uptake(free) [19]: Dose-Dependent Effect
Cmax [20]: 716 nM
inhibition [21]: Active
Compound: C[C@@H]1CN(c2cc(-c3n[nH]c4ccc(OC5(C)CC5)cc34)ncn2)C[C@H](C)O1 [MLi-2]
Activity (Mus musculus [2]): Active
Activity (Mus musculus [5]): 7521 ng/g
Activity (Mus musculus [8]): Active
Activity (Mus musculus [11]): 8966 ng/g
Activity (Mus musculus [12]): Active
Activity [15]: Non-Toxic
Activity (Mus musculus [16]): inactive
Activity (Mus musculus [18]): inactive
Activity [22]: Non-Toxic
Activity (Mus musculus [23]): inactive
Activity (Mus musculus [24]): 267.6 ng/g
